Assay outcomes (PubChem BioAssay)
Only some compounds are listed: those with a hit (about 4% of all), similar ones and a draw of the others.
CHO parental Ca: signal in parental CHO cells, OX1R antagonist counter-screen. parental CHO-K1, ATP-induced calcium, Fluo-8 fluorescence. inhibition, % at 5.6 µM. 0.63% of 330,000 active. AID 463079;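 active means inhibition above that plate's mean sample inhibition plus 3 SD, cut at about 26% in these data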;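 further: 0% = ATP-challenged DMSO wells and 100% = DMSO wells without ATP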
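Test system: parental CHO cells; detection: calcium-sensitive Fluo-8 fluorescence; evaluation: percent inhibition of calcium signal; also added: ATP as calcium-mobilizing challenge; repeats: one well per compound; control set: ATP-challenged DMSO wells low, unchallenged DMSO wells high; compound: single nominal dose of 5.6 µM per compound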
OX1R antag-1: antagonists of human orexin 1 receptor; O43613; CHO/OX1R cells, Fluo-8 calcium fluorescence, orexin A; inhibition, % at 5 µM; 0.43% of 330,000 active;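 active means inhibition above its plate's threshold, mean inhibition of all tested compounds on the plate plus 3 SD, cut at about 37% in these data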;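 further: 0% = orexin A challenge wells and 100% = SB-334867-A antagonist wells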
NTR1 ag: activates human neurotensin receptor 1 | P30989 | AID 493036 | activation, % at 20 µM | 0.17% of 330,000 active | NTR1-U2OS beta-arrestin-GFP spot imaging, agonist mode;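 active means activation at or above 40% of the spot to cytoplasm intensity ratio, with at least 20 cells analyzed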;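 further: 0% = DMSO without peptide and 100% = 100 nM NTR1 peptide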
Target sequence (P30989 whole entry, looked up): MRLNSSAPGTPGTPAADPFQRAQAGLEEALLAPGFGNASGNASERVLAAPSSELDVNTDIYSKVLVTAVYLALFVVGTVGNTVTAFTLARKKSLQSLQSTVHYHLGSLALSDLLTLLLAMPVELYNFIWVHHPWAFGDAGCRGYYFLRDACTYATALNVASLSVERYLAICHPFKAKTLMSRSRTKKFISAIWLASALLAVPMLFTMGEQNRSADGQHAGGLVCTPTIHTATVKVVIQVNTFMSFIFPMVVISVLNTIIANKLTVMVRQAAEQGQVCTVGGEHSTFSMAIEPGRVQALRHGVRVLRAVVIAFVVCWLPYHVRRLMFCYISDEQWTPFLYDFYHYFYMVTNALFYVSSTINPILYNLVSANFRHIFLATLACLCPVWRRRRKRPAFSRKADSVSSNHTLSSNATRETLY
OX1R antag-2: blocks the human orexin 1 receptor. OX1R-expressing cells, FRET antagonist read-out. inhibition, % at 6.6 µM. 1.8% of 330,000 active. AID 485270; in the data active means inhibition mostly above about 38%, no sharp cut-off; inactive means mostly below about 40%;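 further: 0% = agonist challenge alone and 100% = reference antagonist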
TAAR1 antag: antagonists of human TAAR1; Q96RJ0; CHO RD-HGA16 TAAR1, Fluo-8 calcium fluorescence, antagonist; inhibition, % at 3 µM; 1.5% of 360,000 active; AID 624466;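 active means inhibition above a per-plate cutoff, the mean inhibition of test compounds on that plate plus 3 SD, cut at about 49% in these data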;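 further: 0% = DMSO plus EC80 beta-PEA response and 100% = DMSO alone without agonist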
Target sequence (Q96RJ0 whole entry, looked up): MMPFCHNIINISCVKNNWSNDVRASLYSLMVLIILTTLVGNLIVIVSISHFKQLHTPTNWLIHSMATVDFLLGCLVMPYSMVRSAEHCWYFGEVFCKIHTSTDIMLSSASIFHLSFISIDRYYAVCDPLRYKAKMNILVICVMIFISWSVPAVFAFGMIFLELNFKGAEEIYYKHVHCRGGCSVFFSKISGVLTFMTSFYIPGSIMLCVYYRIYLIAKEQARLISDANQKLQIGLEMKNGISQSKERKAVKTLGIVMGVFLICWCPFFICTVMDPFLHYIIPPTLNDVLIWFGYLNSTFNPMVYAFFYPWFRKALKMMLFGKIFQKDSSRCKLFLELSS
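Assay system: CHO-derived RD-HGA16 cells stably expressing human TAAR1 plus Gα16. Timing: 140 s kinetic read after compound, 140 s after agonist. Technique: kinetic Fluo-8 calcium fluorescence measurement. Measure: % inhibition of agonist calcium response.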
TAAR1 ag: agonists of human TAAR1. Q96RJ0. CHO RD-HGA16 TAAR1, Fluo-8 calcium fluorescence; vehicle wells 0%, saturating PEA agonist 100%. activation, % at 3 µM. 0.99% of 360,000 active. AID 624467;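 active means activation above the mean activation of all test compounds in the run plus 3 SD, cut at about 38% in these data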
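test system = CHO RD-HGA16 cells carrying human TAAR1 plus Gα16 | schedule = 17-24 h seeding, 75 min 37 °C dye, 30 min RT | compound dosing = 3 µM single concentration | control set = DMSO and PEA EC100 | replicates = n 1 | signal = Fluo-8 fluorescence, 5 s baseline then 140 s kinetic read | measure = percent activation vs PEA EC100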
* marks the source's active call; other numbers are inactive results; · = not tested or not shown.

SMILES	CHO parental Ca	OX1R antag-1	NTR1 ag	OX1R antag-2	TAAR1 antag	TAAR1 ag
COc1ccc2nc3sc(C(=O)NCCN4CCc5ccccc5C4)cc3cc2c1	-13.2	-18.7	1.6	22.1	-5.8	7.4
O=S1(=O)N[C@H](Cc2ccccc2)COc2cc(N3CCOCC3)ccc21	·	·	·	·	5.3	1.0
Cc1ccc(OCC(=O)Nc2ccc(S(=O)(=O)N3CCOCC3)cc2)c(Br)c1	6.8	7.5	5.1	4.2	-7.1	1.4
CC(=O)Oc1c(C)c(=O)n(C)c2ccccc12	-10.7	-13.2	0.9	7.2	13.8	-0.3
Nc1[nH]n(-c2ccccc2)c(=O)c1N=Nc1ccc2ncsc2c1	-11.9	-3.2	4.5	53.0*	27.3	5.7
COc1cccc(NC(=O)CN(C)C(=O)c2cccnc2Sc2ccc(C)c(C)c2)c1	-22.3	-33.9	0.3	18.5	9.5	3.1
CC(C)C[C@@H](CN=[N+]=[N-])N1CCN(Cc2ccccc2)CCC1=O	-18.5	-38.6	-2.0	20.8	3.0	3.0
COc1ccc(S(=O)(=O)Cc2ccc(C(=O)N3CCN(c4cc(Cl)ccc4C)CC3)o2)cc1	2.4	-18.6	11.2	6.4	48.8*	1.2
Cc1cccn2c(=O)nc(SCC(=O)NCc3ccc(F)cc3)nc12	-9.6	-1.9	-0.5	4.6	-10.9	1.1
CC1CN(C(=O)c2ccc(S(=O)(=O)Nc3cccc(C(F)(F)F)c3)cc2)CC(C)O1 (stereo not given)	12.1	1.7	-1.5	0.7	17.1	58.9*
COc1ccc(N2CCN(C(=O)c3ccccc3NS(=O)(=O)c3ccc(C)cc3)CC2)cc1	·	·	0.7	·	-9.1	-1.3
O=C(NCc1ccc(F)cc1)c1cccc2c1C(=O)c1ccc(Cl)cc1S2(=O)=O	·	·	7.6	·	0.5	9.0
Cc1cc(C)c2sc(N(CCCN(C)C)C(=O)c3ccc(S(=O)(=O)N(C)C4CCCCC4)cc3)nc2c1	-5.7	-26.0	25.6	20.2	19.4	40.6*
Cc1[nH]c2ccccc2c1C(=O)CN1C(=O)NC2(CC(C)CC(C)(C)C2)C1=O (stereo not given)	-7.1	-2.5	2.8	19.5	53.4*	17.0
CCOC(=O)c1c(C)[nH]c(C)c1S(=O)(=O)NCc1ccccc1C	1.7	13.2	0.2	49.8*	-14.1	-0.2
COc1ccc(S(=O)(=O)Cc2ccc(C(=O)N3CCN(c4cc(C)ccc4C)CC3)o2)cc1	-30.1	-32.8	1.5	14.4	20.4	-1.3
O=C(COC(=O)c1ccc[n+]([O-])c1)Nc1cc([N+](=O)[O-])ccc1Cl	-3.5	-4.0	4.1	25.8	-4.0	1.1
Cc1ccccc1OCC(=O)Nc1ccc(C)c(S(=O)(=O)N2CCCCCC2)c1	7.6	-19.3	2.5	37.2	49.0*	0.0
O=C1NC(=Nc2ccccc2)c2ccc([N+](=O)[O-])cc21	-4.2	-4.7	-0.9	74.3*	-6.0	-0.4
COc1ccc(NC(=O)N2CCc3cc(OC)c(OC)cc3C2)cc1	2.6	0.9	0.2	2.6	-6.3	1.1
COc1cccc(-c2nc(NCC3CCCO3)c3ccccc3n2)c1O (stereo not given)	-13.3	-25.9	5.8	24.5	44.8	12.6
CC1C(=O)N(Cc2ccccc2F)c2ccccc2N1C(=O)c1c(F)cccc1F (stereo not given)	62.2*	27.1	12.3	14.8	51.7*	4.6
O=S1(=O)CC2SC(=S)N(Cc3ccccc3)C2C1 (stereo not given)	-11.4	-14.7	1.5	5.8	-8.9	1.9
COc1ccc(-c2nc3cnccn3c2NCc2ccccc2)cc1SC1CCCCC1	-30.0	-12.1	1.9	30.4	·	·
Cc1ccc2nc3ccc(N4CCCC4)nn3c(=O)c2c1	-1.8	-16.1	2.0	77.7*	-13.8	4.8
SMILES	CHO parental Ca	OX1R antag-1	NTR1 ag	OX1R antag-2	TAAR1 antag	TAAR1 ag
O=C(CC[C@H]1O[C@@H](n2cnc3c(NC(=O)c4ccccc4)ncnc32)[C@H](O)[C@@H]1O)N[C@@H](CO)Cc1c[nH]c2ccccc12	·	·	·	·	-5.0	0.1
CC(=O)OCCNC(=O)c1cc2ccccc2oc1=O	11.2	1.7	0.1	69.6*	9.6	10.8
Cc1cc(C(=O)CCC(=O)N(C)CC(=O)Nc2ccc(OC(F)(F)F)cc2)c(C)s1	·	·	2.0	·	0.3	-1.4
O=[N+]([O-])c1ccc(Nc2ccccn2)c([N+](=O)[O-])c1	-2.3	-13.2	-1.1	36.3*	-5.9	-0.3
CC1CCN(C(=O)COC(=O)/C=C/c2ccco2)CC1	-9.7	-18.1	1.5	5.5	15.8	7.1
COc1ccc(-c2noc(-c3cccs3)n2)cc1OC	-17.1	-26.7	0.9	24.7	-21.8	2.5
O=C(CN1CCCCC1)Nc1nc(-c2ccc(F)c(F)c2)cs1	0.7	-17.3	1.4	13.5	49.2*	12.8
Cc1nnc(NC(=O)c2sc3ccccc3c2Cl)s1	-1.1	-27.0	3.9	36.1	-0.7	9.5
O=C(Nc1ccnn1C1CCN(C(=O)Cc2cccc(Cl)c2)CC1)C1CC1	7.8	-2.4	1.0	7.0	6.4	1.5
CC(=O)c1c(C)[nH]c(C(=O)COC(=O)C2(C)CC2(Cl)Cl)c1C (stereo not given)	-6.3	15.6	-1.5	5.8	55.8*	17.0
O=C(O)c1ccc(CNCc2cc(Cl)ccc2O)cc1	-6.8	3.3	-0.6	9.9	4.0	8.1
COc1ccc(-n2c(N)c(C(=O)Nc3c(C)n(C)n(-c4ccccc4)c3=O)c3nc4ccccc4nc32)cc1	-23.8	-23.6	2.6	1.3	24.3	4.4
CC1=C(C(=O)Nc2cccc(C(=O)N3CCN(c4cccc(C(F)(F)F)c4)CC3)c2)SCCO1	40.0*	62.1*	7.4	9.4	55.7*	8.2
CCOC(=O)c1cnc2sc3c(n2c1=O)CCCC3	43.3*	34.7	3.8	57.5	1.6	-1.3
OC(c1ccccc1)C1(c2ccccc2)CCN(Cc2ccccc2)CC1 (stereo not given)	·	·	·	·	-3.0	6.5
O=Cc1c[nH]c2cccc(OCc3ccccc3)c12	·	·	29.3	·	49.4*	-1.6
C[C@H](CO)N1C[C@H](C)[C@@H](CN(C)C(=O)Cc2cccnc2)Oc2ncc(C#CCc3ccccc3)cc2C1=O	·	·	·	·	-0.5	1.4
O=C1c2cc(CO)cc(O)c2C(=O)c2c(O[C@@H]3OC(CO)[C@@H](O)[C@@H](O)[C@@H]3O)cccc21 (stereo not given in full)	-6.1	-9.7	-1.5	73.1*	-11.2	1.6
O=C(Cc1cccs1)N/N=C\c1ccc([N+](=O)[O-])s1	-12.4	-14.0	0.0	46.6	-2.9	13.6
Cc1sc(NC(=O)c2ccc(Cl)s2)c(C(N)=O)c1C	-29.7	-6.1	2.8	47.5*	-33.2	12.4
COc1ccc(C2c3ccc(O)cc3Oc3ncn(CCN4CCOCC4)c(=N)c32)cc1OC (stereo not given)	-4.4	-18.6	-0.2	7.1	-15.7	-0.2
CN(/N=C\c1ccc(O)c(O)c1)c1nc(-c2ccccc2)cc(-c2ccccc2)n1	28.5*	-4.0	31.5	11.1	40.8	2.9
O=C(O)CNC(=O)c1ccc(Sc2ccccc2)c([N+](=O)[O-])c1	-0.4	-4.8	0.4	64.0*	-5.0	-0.4
O=C(N[C@H](Cc1ccccc1)C(=O)NCC1CCCO1)[C@H]1O[C@@H](n2ccc(=O)[nH]c2=O)[C@H](O)[C@@H]1O (stereo not given in full)	·	·	·	·	-16.7	1.9
COc1cc(NC(=O)COc2cc(O)c3c(c2)OC(C)(C)CC3=O)cc(OC)c1OC	82.4*	29.7	-2.2	70.9*	70.1*	10.8
Nc1c(-c2ccc(Cl)cc2)cnc2c(-c3ccccc3)cnn12	-0.7	-12.8	-1.0	1.6	7.3	-1.4
